# B1: Prolyl endopeptidase (Homo sapiens), P48147 (protein)
# chain: MLSLQYPDVYRDETAVQDYHGHKICDPYAWLEDPDSEQTKAFVEAQNKITVPFLEQCPIRGLYKERMTELYDYPKYSCHFKKGKRYFYFYNTGLQNQRVLYVQDSLEGEARVFLDPNILSDDGTVALRGYAFSEDGEYFAYGLSASGSDWVTIKFMKVDGAKELPDVLERVKFSCMAWTHDGKGMFYNSYPQQDGKSDGTETSTNLHQKLYYHVLGTDQSEDILCAEFPDEPKWMGGAELSDDGRYVLLSIREGCDPVNRLWYCDLQQESSGIAGILKWVKLIDNFEGEYDYVTNEGTVFTFKTNRQSPNYRVINIDFRDPEESKWKVLVPEHEKDVLEWIACVRSNFLVLCYLHDVKNILQLHDLTTGALLKTFPLDVGSIVGYSGQKKDTEIFYQFTSFLSPGIIYHCDLTKEELEPRVFREVTVKGIDASDYQTVQIFYPSKDGTKIPMFIVHKKGIKLDGSHPAFLYGYGGFNISITPNYSVSRLIFVRHMGGILAVANIRGGGEYGETWHKGGILANKQNCFDDFQCAAEYLIKEGYTSPKRLTINGGSNGGLLVAACANQRPDLFGCVIAQVGVMDMLKFHKYTIGHAWTTDYGCSDSKQHFEWLVKYSPLHNVKLPEADDIQYPSMLLLTADHDDRVVPLHSLKFIATLQYIVGRSRKQSNPLLIHVDTKAGHGAGKPTAKVIEEVSDMFAFIARCLNVDWIP
# Assays:
# [1] = substrate: Cc1cc(=O)oc2cc(NC(=O)[C@@H]3CCCN3C(=O)CNC(=O)OCc3ccccc3)ccc12; experiment: Activity of POP in human HCEC cell extracts incubated for 30 mins by fluorimetric assay
# How it was run: (§1)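 Confluent cell monolayers lysed in PBS with 0.1% Triton X-100. Increasing Z-Gly-Pro-AMC concentrations added; fluorescence increase (ex/em 360/460 nm) recorded for 30 min at 37 °C. KM read graphically from a double-reciprocal Michaelis–Menten plot.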
# [2] = substrate: Cc1cc(=O)oc2cc(NC(=O)[C@@H]3CCCN3C(=O)CNC(=O)OCc3ccccc3)ccc12; experiment: Activity of POP in human LN229 cell extracts incubated for 30 mins by fluorimetric assay; how it was run: as §1
# [3] = substrate: Cc1cc(=O)oc2cc(NC(=O)[C@@H]3CCCN3C(=O)CNC(=O)OCc3ccccc3)ccc12; experiment: Activity of POP in human LN18 cell extracts incubated for 30 mins by fluorimetric assay; how it was run: as §1
# [4] = substrate: Cc1cc(=O)oc2cc(NC(=O)[C@@H]3CCCN3C(=O)CNC(=O)OCc3ccccc3)ccc12; experiment: Activity of human recombinant POP incubated for 30 mins by fluorimetric assay
# How it was run: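 Recombinant human POP/PREP stock diluted in PBS containing 1 mg/mL BSA. Increasing Z-Gly-Pro-AMC concentrations added; fluorescence (ex/em 360/460 nm) followed for 30 min at 37 °C. KM determined graphically from a double-reciprocal Michaelis–Menten plot.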
# [5] = substrate: Cc1cc(=O)oc2cc(NC(=O)[C@@H]3CCCN3C(=O)CNC(=O)OCc3ccccc3)ccc12; experiment: Activity of POP in human LNZ308 cell extracts incubated for 30 mins by fluorimetric assay; how it was run: as §1
protein,measurement,setting,value
B1,Km,[1],7 µM
same,Km,[2],6.7 µM
same,Km,[3],8.5 µM
same,Km,[4],8.5 µM
same,Km,[5],8.1 µM
